Legend:
HT-29 = assay: Cytotoxicity against human HT-29 cells; format: functional
TK-10 = assay: Cytotoxicity against human TK10 cells; format: functional
Saccharomyces cerevisiae [1] = assay: Growth inhibition of GTT2-deficient Saccharomyces cerevisiae YLL060C mutant at 20 ug/disc after 24 to 48 hrs by agar diffusion assay; format: functional; conditions: read-out: DIZ
Outline: (§1)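 S. cerevisiae deletion mutants or wild type grown on YPD, seeded into liquid agar medium at an optical density of 0.1. 6 mm paper discs soaked with methanolic compound solution were placed on the plates and incubated at 30 °C. Growth was checked after 1 and 2 days, and the inhibition zone diameter was recorded in mm.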

NCI-H23 = assay: Cytotoxicity against human NCI-H23 cells; format: functional
IGROV-1 = assay: Cytotoxicity against human IGROV1 cells; format: functional
A498 [2] = assay: Cytotoxicity against human A498 cells; format: functional
SNB-75 = assay: Cytotoxicity against human SNB75 cells; format: functional
U-251 = assay: Cytotoxicity against human U251 cells; format: functional
[3] = Cytotoxicity against human 786-O cells; format: functional
T47D = assay: Cytotoxicity against human T47D cells; format: functional
SK-MEL-5 = assay: Cytotoxicity against human SK-MEL-5 cells; format: functional
SK-MEL-28 = assay: Cytotoxicity against human SK-MEL-28 cells; format: functional
SW-620 = assay: Cytotoxicity against human SW620 cells; format: functional
OVCAR-5 = assay: Cytotoxicity against human OVCAR5 cells; format: functional
[4] = Cytotoxicity against human PHF cells after 24 hrs by MTT assay; format: cell-based
Outline: (§2)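 MTT assay. Cells were seeded at 50,000 cells/mL in medium with 10% fetal calf serum and grown for two days at 37 °C, 10% CO2. Serial dilutions of compound were then added for 24 h. MTT was added (final 0.5 mg/mL) for 2 h, and the formazan was pelleted, washed, dissolved in isopropanol with 0.4% HCl and read at 590 nm. IC50 is the concentration giving 50% of untreated-control absorbance, taken from dose-response curves; mean of two parallel experiments.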

MDA-MB-435 = assay: Cytotoxicity against human MDA-MB-435 cells; format: functional
SNB-19 = assay: Cytotoxicity against human SNB19 cells; format: functional
Saccharomyces cerevisiae [5] = assay: Growth inhibition of GSH2-deficient Saccharomyces cerevisiae YOL049W mutant at 20 ug/disc after 24 to 48 hrs by agar diffusion assay; format: functional; conditions: read-out: DIZ; outline: as §1
M14 = assay: Cytotoxicity against human M14 cells; format: functional
HL-60 = assay: Cytotoxicity against human HL60 cells; format: functional
HCT-15 = assay: Cytotoxicity against human HCT15 cells; format: functional
LOX IMVI = assay: Cytotoxicity against human LOXIMVI cells; format: functional
A498 [6] = assay: Cytotoxicity against human A498 cells after 24 hrs by MTT assay; format: functional, cell-based; conditions: A498, 24 h; outline: as §2
NCI-H322M = assay: Cytotoxicity against human NCI-H322M cells; format: functional
HOP-62 = assay: Cytotoxicity against human HOP62 cells; format: functional
Saccharomyces cerevisiae [7] = assay: Growth inhibition of wild type Saccharomyces cerevisiae BY4741 at 20 ug/disc after 24 to 48 hrs by agar diffusion assay; format: functional; conditions: read-out: DIZ; outline: as §1
UACC-62 = assay: Cytotoxicity against human UACC62 cells; format: functional
EKVX = assay: Cytotoxicity against human EKVX cells; format: functional
HCT-116 = assay: Cytotoxicity against human HCT116 cells; format: functional
SN12C = assay: Cytotoxicity against human SN12C cells; format: functional
Saccharomyces cerevisiae [8] = assay: Growth inhibition of PST2-deficient Saccharomyces cerevisiae YDR032C mutant at 20 ug/disc 24 to 48 hrs by agar diffusion assay; format: functional; conditions: read-out: DIZ; outline: as §1
SF-295 = assay: Cytotoxicity against human SF295 cells; format: functional
RPMI-8226 = assay: Cytotoxicity against human RPMI8226 cells; format: functional
MDA-MB-468 = assay: Cytotoxicity against human MDA-MB-468 cells; format: functional
NCI/ADR-RES = assay: Cytotoxicity against human NCI/ADR-RES cells; format: functional
MCF7 = assay: Cytotoxicity against human MCF7 cells after 24 hrs by MTT assay; format: functional, cell-based; conditions: MCF7, 24 h; outline: as §2
SK-MEL-2 = assay: Cytotoxicity against human SK-MEL-2 cells; format: functional
COLO 205 = assay: Cytotoxicity against human COLO205 cells; format: functional
MDA-MB-231 = assay: Cytotoxicity against human MDA-MB-231 cells; format: functional
[9] = read-out: pLC50 (the source's name) (converted)

CC1=C(SCCC(=O)OC(C[Se]C2=C(C)C(=O)c3ccccc3C2=O)C(=O)NCCCCCC(=O)OCc2ccccc2)C(=O)c2ccccc2C1=O (stereo not drawn)
GI50 (HT-29): 3.55 µM
LC50 (HT-29): 83.2 µM
TGI (HT-29; read-out: pTGI (converted)): 20.9 µM
GI50 (TK-10): 13.8 µM
LC50 (TK-10): 53.7 µM
TGI (TK-10; read-out: pTGI (converted)): 26.9 µM
zone of inhibition at 20 µg/disc (Saccharomyces cerevisiae [1]): 12 mm
GI50 (NCI-H23): 2.75 µM
LC50 (NCI-H23): 52.5 µM
TGI (NCI-H23; read-out: pTGI (converted)): 7.76 µM
GI50 (IGROV-1): 2.14 µM
LC50 (concentration killing 50% of cells) (IGROV-1): 53.7 µM
TGI (IGROV-1; read-out: pTGI (converted)): 14.5 µM
GI50 (A498 [2]): 12 µM
LC50 (50% lethal concentration) (A498 [2]): > 100 µM
TGI (A498 [2]; read-out: pTGI (converted)): > 100 µM
GI50 (SNB-75): 11.5 µM
LC50 (SNB-75): 49 µM
TGI (SNB-75; read-out: pTGI (converted)): 24 µM
GI50 (U-251): 4.07 µM
LC50 (U-251): 46.8 µM
TGI (U-251; read-out: pTGI (converted)): 13.5 µM
GI50 ([3]; 786-0): 4.68 µM
LC50 ([3]; 786-0): 38 µM
TGI ([3]; 786-0, read-out: pTGI (converted)): 14.1 µM
GI50 (T47D): 17.8 µM
LC50 (T47D): > 100 µM
TGI (T47D; read-out: pTGI (converted)): 51.3 µM
GI50 (SK-MEL-5): 3.8 µM
LC50 (SK-MEL-5): 39.8 µM
TGI (SK-MEL-5; read-out: pTGI (converted)): 14.8 µM
GI50 (SK-MEL-28): 11.7 µM
LC50 (SK-MEL-28): 51.3 µM
TGI (SK-MEL-28; read-out: pTGI (converted)): 24.5 µM
GI50 (SW-620): 2.45 µM
LC50 (SW-620): 36.3 µM
TGI (SW-620; read-out: pTGI (converted)): 9.33 µM
GI50 (OVCAR-5): 5.01 µM
LC50 (OVCAR-5): 61.7 µM
TGI (OVCAR-5; read-out: pTGI (converted)): 18.6 µM
IC50 [4]: 5 µM
GI50 (MDA-MB-435): 2.14 µM
LC50 (MDA-MB-435): 49 µM
TGI (MDA-MB-435; read-out: pTGI (converted)): 12.9 µM
GI50 (SNB-19): 3.8 µM
LC50 (SNB-19): 40.7 µM
TGI (SNB-19; read-out: pTGI (converted)): 14.1 µM
zone of inhibition at 20 µg/disc (Saccharomyces cerevisiae [5]): 10 mm
GI50 (M14): 2 µM
LC50 (M14): 8.91 µM
TGI (M14; read-out: pTGI (converted)): 4.27 µM
GI50 (HL-60): 3.09 µM
LC50 (HL-60): > 100 µM
TGI (HL-60; read-out: pTGI (converted)): 8.51 µM
GI50 (HCT-15): 6.61 µM
LC50 (HCT-15): 58.9 µM
TGI (HCT-15; read-out: pTGI (converted)): 21.4 µM
GI50 (LOX IMVI): 2.75 µM
LC50 (LOX IMVI): 69.2 µM
TGI (LOX IMVI; read-out: pTGI (converted)): 11.5 µM
IC50 (A498 [6]): 5 µM
GI50 (NCI-H322M): 3.8 µM
LC50 (NCI-H322M): 66.1 µM
TGI (NCI-H322M; read-out: pTGI (converted)): 17.4 µM
GI50 (HOP-62): 3.8 µM
LC50 (HOP-62): 39.8 µM
TGI (HOP-62; read-out: pTGI (converted)): 14.5 µM
zone of inhibition at 20 µg/disc (Saccharomyces cerevisiae [7]): 0 mm
GI50 (UACC-62): 8.13 µM
LC50 (UACC-62): 46.8 µM
TGI (UACC-62; read-out: pTGI (converted)): 20.9 µM
GI50 (EKVX): 3.63 µM
LC50 (EKVX): 58.9 µM
TGI (EKVX; read-out: pTGI (converted)): 17.8 µM
GI50 (HCT-116): 2 µM
LC50 (HCT-116): 11.7 µM
TGI (HCT-116; read-out: pTGI (converted)): 4.57 µM
GI50 (SN12C): 4.68 µM
LC50 (SN12C): 57.5 µM
TGI (SN12C; read-out: pTGI (converted)): 16.6 µM
zone of inhibition at 20 µg/disc (Saccharomyces cerevisiae [8]): 11 mm
GI50 (SF-295): 2.51 µM
LC50 (SF-295): 97.7 µM
TGI (SF-295; read-out: pTGI (converted)): 8.71 µM
GI50 (RPMI-8226): 2.63 µM
LC50 (RPMI-8226): > 100 µM
TGI (RPMI-8226; read-out: pTGI (converted)): 7.76 µM
GI50 (MDA-MB-468): 3.02 µM
LC50 (MDA-MB-468): 37.2 µM
TGI (MDA-MB-468; read-out: pTGI (converted)): 8.51 µM
GI50 (NCI/ADR-RES): 4.57 µM
CC50 (NCI/ADR-RES; [9]): 81.3 µM
TGI (NCI/ADR-RES; read-out: pTGI (converted)): 18.2 µM
IC50 (MCF7): 10 µM
GI50 (SK-MEL-2): 5.5 µM
LC50 (SK-MEL-2): 52.5 µM
TGI (SK-MEL-2; read-out: pTGI (converted)): 19.1 µM
GI50 (COLO 205): 7.94 µM
CC50 (COLO 205; [9]): 56.2 µM
TGI (COLO 205; read-out: pTGI (converted)): 22.4 µM
GI50 (MDA-MB-231): 6.76 µM
LC50 (MDA-MB-231): 55 µM
TGI (MDA-MB-231; read-out: pTGI (converted)): 21.9 µM

Source: ChEMBL document CHEMBL2177069, “Novel peptidomimetic compounds containing redox active chalcogens and quinones as potential anticancer agents” (Eur J Med Chem, 2012)
